# In ChEMBL document CHEMBL1687728, “Daptomycin versus Friulimicin B: in-depth profiling of Bacillus subtilis cell envelope stress responses” (2009):
# Active and inactive are the calls of the source. The rule behind the calls is not given here.
# How the values were obtained:
# Bacillus subtilis [1] = test: Induction of ywaC gene expression in Bacillus subtilis at 1 ug/ml by microarray analysis relative to untreated control; type: functional
# Method in brief: (§1)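 B. subtilis cells harvested 10 min after antibiotic addition. Pellets were snap-frozen in liquid nitrogen, then RNA was prepared for microarray hybridization. Fold induction is taken against untreated control cells.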
# Bacillus subtilis [2] = test: Induction of mreBH gene expression in Bacillus subtilis at 1 ug/ml by microarray analysis relative to untreated control; type: functional; method in brief: as §1
# Bacillus subtilis [3] = test: Induction of ydaH gene expression in Bacillus subtilis at 1 ug/ml by microarray analysis relative to untreated control; type: functional; method in brief: as §1
# Bacillus subtilis [4] = test: Induction of yqjL gene expression in Bacillus subtilis at 1 ug/ml by microarray analysis relative to untreated control; type: functional; method in brief: as §1
# Bacillus subtilis [5] = test: Induction of bcrC gene expression in Bacillus subtilis at 1 ug/ml by microarray analysis relative to untreated control; type: functional; method in brief: as §1
# Bacillus subtilis [6] = test: Induction of yrhH gene expression in Bacillus subtilis at 1 ug/ml by microarray analysis relative to untreated control; type: functional; method in brief: as §1
# Bacillus subtilis [7] = test: Induction of liaIH gene expression in Bacillus subtilis at 1 ug/ml by microarray analysis relative to untreated control; type: functional; method in brief: as §1
# Bacillus subtilis [8] = test: Induction of gerAAABAC gene expression in Bacillus subtilis at 1 ug/ml by microarray analysis relative to untreated control; type: functional; method in brief: as §1
# Bacillus subtilis [9] = test: Induction of ybeF gene expression in Bacillus subtilis at 1 ug/ml by microarray analysis relative to untreated control; type: functional; method in brief: as §1
# Bacillus subtilis [10] = test: Induction of sigM-yhdLK gene expression in Bacillus subtilis at 1 ug/ml by microarray analysis relative to untreated control; type: functional; method in brief: as §1
# Bacillus subtilis [11] = test: Induction of yjbC-spx gene expression in Bacillus subtilis at 1 ug/ml by microarray analysis relative to untreated control; type: functional; method in brief: as §1
# Bacillus subtilis [12] = test: Induction of sms-yacKL gene expression in Bacillus subtilis at 1 ug/ml by microarray analysis relative to untreated control; type: functional; method in brief: as §1
# Bacillus subtilis [13] = test: Induction of radC gene expression in Bacillus subtilis at 1 ug/ml by microarray analysis relative to untreated control; type: functional; method in brief: as §1
# Bacillus subtilis [14] = test: Induction of ypuA gene expression in Bacillus subtilis at 1 ug/ml by microarray analysis relative to untreated control; type: functional; method in brief: as §1
# Bacillus subtilis [15] = test: Induction of ypbG gene expression in Bacillus subtilis at 1 ug/ml by microarray analysis relative to untreated control; type: functional; method in brief: as §1
# Bacillus subtilis [16] = test: Induction of ypuD gene expression in Bacillus subtilis at 1 ug/ml by microarray analysis relative to untreated control; type: functional; method in brief: as §1
# Bacillus subtilis [17] = test: Induction of ycgRQ gene expression in Bacillus subtilis at 1 ug/ml by microarray analysis relative to untreated control; type: functional; method in brief: as §1
# Bacillus subtilis [18] = test: Induction of yrhIJ gene expression in Bacillus subtilis at 1 ug/ml by microarray analysis relative to untreated control; type: functional; method in brief: as §1
# Bacillus subtilis [19] = test: Induction of sigV-yrhM gene expression in Bacillus subtilis at 1 ug/ml by microarray analysis relative to untreated control; type: functional; method in brief: as §1
# Bacillus subtilis [20] = test: Induction of yfnI gene expression in Bacillus subtilis at 1 ug/ml by microarray analysis relative to untreated control; type: functional; method in brief: as §1
# Bacillus subtilis [21] = test: Induction of yebC gene expression in Bacillus subtilis at 1 ug/ml by microarray analysis relative to untreated control; type: functional; method in brief: as §1
# Bacillus subtilis [22] = test: Induction of yppC gene expression in Bacillus subtilis at 1 ug/ml by microarray analysis relative to untreated control; type: functional; method in brief: as §1
# Bacillus subtilis [23] = test: Induction of ywnJ gene expression in Bacillus subtilis at 1 ug/ml by microarray analysis relative to untreated control; type: functional; method in brief: as §1
# Bacillus subtilis [24] = test: Induction of ywtF gene expression in Bacillus subtilis at 1 ug/ml by microarray analysis relative to untreated control; type: functional; method in brief: as §1
# Bacillus subtilis [25] = test: Induction of pbpI gene expression in Bacillus subtilis at 1 ug/ml by microarray analysis relative to untreated control; type: functional; method in brief: as §1
# Bacillus subtilis [26] = test: Induction of rodA gene expression in Bacillus subtilis at 1 ug/ml by microarray analysis relative to untreated control; type: functional; method in brief: as §1
# Bacillus subtilis [27] = test: Induction of ylxW gene expression in Bacillus subtilis at 1 ug/ml by microarray analysis relative to untreated control; type: functional; method in brief: as §1
# Bacillus subtilis [28] = test: Induction of yoxD gene expression in Bacillus subtilis at 1 ug/ml by microarray analysis relative to untreated control; type: functional; method in brief: as §1
# Bacillus subtilis [29] = test: Induction of yqiG gene expression in Bacillus subtilis at 1 ug/ml by microarray analysis relative to untreated control; type: functional; method in brief: as §1
# Bacillus subtilis [30] = test: Induction of yjbQ gene expression in Bacillus subtilis at 1 ug/ml by microarray analysis relative to untreated control; type: functional; method in brief: as §1
# Bacillus subtilis [31] = test: Induction of sigM gene expression in Bacillus subtilis by real-time RT-PCR; type: functional
# Method in brief: (§2)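 Transcript levels measured by one-step real-time RT-PCR with SYBR green detection. Fold change is given as mean ± standard deviation of two independent experiments.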
# Bacillus subtilis [32] = test: Induction of sigV gene expression in Bacillus subtilis by real-time RT-PCR; type: functional; method in brief: as §2
# Bacillus subtilis [33] = test: Induction of sigW gene expression in Bacillus subtilis by real-time RT-PCR; type: functional; method in brief: as §2
# Bacillus subtilis [34] = test: Induction of sigX gene expression in Bacillus subtilis by real-time RT-PCR; type: functional; method in brief: as §2
# Bacillus subtilis [35] = test: Induction of sigY gene expression in Bacillus subtilis by real-time RT-PCR; type: functional; method in brief: as §2
# Bacillus subtilis [36] = test: Induction of sigZ gene expression in Bacillus subtilis by real-time RT-PCR; type: functional; method in brief: as §2
# Bacillus subtilis [37] = test: Induction of ylaC gene expression in Bacillus subtilis by real-time RT-PCR; type: functional; method in brief: as §2
# Bacillus subtilis [38] = test: Induction of liaH gene expression in Bacillus subtilis by real-time RT-PCR; type: functional; method in brief: as §2
# Bacillus subtilis [39] = test: Induction of promoter liaI in Bacillus subtilis at 0.5 to 2 ug/ml; type: functional, organism-based
# Method in brief: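 PliaI promoter activity read by β-galactosidase assay in strain BFS2470 (W168 liaI::pMUTIN). Antibiotic concentrations spanned 4 orders of magnitude.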
compound,measurement,setting,value
CC(C)CCCCCCC/C=C\CC(=O)N[C@@H](CC(N)=O)C(=O)N[C@@H]1C(=O)N2CCCC[C@@H]2C(=O)N[C@@H]([C@H](C)C(=O)O)C(=O)N[C@@H](CC(=O)O)C(=O)NCC(=O)N[C@@H](CC(=O)O)C(=O)NCC(=O)N[C@H]([C@H](C)N)C(=O)N[C@@H](C(C)C)C(=O)N2CCC[C@H]2C(=O)N[C@@H]1C [FRIULIMICIN B],fold change (FC),Bacillus subtilis [1],8.7
same,fold change (FC),Bacillus subtilis [2],3.1
same,fold change (FC),Bacillus subtilis [3],9.1
same,fold change (FC),Bacillus subtilis [4],8.9
same,fold change (FC),Bacillus subtilis [5],8.2
same,fold change (FC),Bacillus subtilis [6],8.5
same,Activity,Bacillus subtilis [7],inactive
same,Activity,Bacillus subtilis [8],inactive
same,Activity,Bacillus subtilis [9],inactive
same,fold change (FC),Bacillus subtilis [10],7.4
same,fold change (FC),Bacillus subtilis [11],7.2
same,fold change (FC),Bacillus subtilis [12],7.1
same,fold change (FC),Bacillus subtilis [13],6.9
same,fold change (FC),Bacillus subtilis [14],6.5
same,fold change (FC),Bacillus subtilis [15],6.4
same,fold change (FC),Bacillus subtilis [16],6.2
same,fold change (FC),Bacillus subtilis [17],5.9
same,fold change (FC),Bacillus subtilis [18],5.7
same,fold change (FC),Bacillus subtilis [19],5.1
same,fold change (FC),Bacillus subtilis [20],4.7
same,fold change (FC),Bacillus subtilis [21],4.1
same,fold change (FC),Bacillus subtilis [22],4.1
same,fold change (FC),Bacillus subtilis [23],4.1
same,fold change (FC),Bacillus subtilis [24],3.9
same,fold change (FC),Bacillus subtilis [25],3.8
same,fold change (FC),Bacillus subtilis [26],3.8
same,fold change (FC),Bacillus subtilis [27],3.5
same,fold change (FC),Bacillus subtilis [28],3.7
same,fold change (FC),Bacillus subtilis [29],3.4
same,fold change (FC),Bacillus subtilis [30],3.4
same,fold change (FC),Bacillus subtilis [31],8.7
same,fold change (FC),Bacillus subtilis [32],7.4
same,fold change (FC),Bacillus subtilis [33],0.9
same,fold change (FC),Bacillus subtilis [34],0.8
same,fold change (FC),Bacillus subtilis [35],1.8
same,fold change (FC),Bacillus subtilis [36],1.2
same,fold change (FC),Bacillus subtilis [37],2.9
same,fold change (FC),Bacillus subtilis [38],0.9
CCCCCCCCCC(=O)N[C@@H](Cc1c[nH]c2ccccc12)C(=O)N[C@H](CC(N)=O)C(=O)N[C@@H](CC(=O)O)C(=O)N[C@@H]1C(=O)NCC(=O)N[C@@H](CCCN)C(=O)N[C@@H](CC(=O)O)C(=O)N[C@H](C)C(=O)N[C@@H](CC(=O)O)C(=O)NCC(=O)N[C@H](CO)C(=O)N[C@@H]([C@H](C)CC(=O)O)C(=O)N[C@@H](CC(=O)c2ccccc2N)C(=O)O[C@@H]1C,fold change (FC),Bacillus subtilis [1],4.5
same,fold change (FC),Bacillus subtilis [2],3.9
same,fold change (FC),Bacillus subtilis [3],3.3
same,fold change (FC),Bacillus subtilis [4],3.3
same,fold change (FC),Bacillus subtilis [5],3.3
same,fold change (FC),Bacillus subtilis [6],3.1
same,fold change (FC),Bacillus subtilis [7],429
same,fold change (FC),Bacillus subtilis [8],15
same,fold change (FC),Bacillus subtilis [9],4.6
same,Activity,Bacillus subtilis [10],inactive
same,Activity,Bacillus subtilis [11],inactive
same,Activity,Bacillus subtilis [12],inactive
same,Activity,Bacillus subtilis [13],inactive
same,Activity,Bacillus subtilis [14],inactive
same,Activity,Bacillus subtilis [15],inactive
same,Activity,Bacillus subtilis [16],inactive
same,Activity,Bacillus subtilis [17],inactive
same,Activity,Bacillus subtilis [18],inactive
same,Activity,Bacillus subtilis [19],inactive
same,Activity,Bacillus subtilis [20],inactive
same,Activity,Bacillus subtilis [21],inactive
same,Activity,Bacillus subtilis [22],inactive
same,Activity,Bacillus subtilis [23],inactive
same,Activity,Bacillus subtilis [24],inactive
same,Activity,Bacillus subtilis [25],inactive
same,Activity,Bacillus subtilis [26],inactive
same,Activity,Bacillus subtilis [27],inactive
same,Activity,Bacillus subtilis [28],inactive
same,Activity,Bacillus subtilis [29],inactive
same,Activity,Bacillus subtilis [30],inactive
same,fold change (FC),Bacillus subtilis [31],2.4
same,fold change (FC),Bacillus subtilis [32],2.4
same,fold change (FC),Bacillus subtilis [33],1.4
same,fold change (FC),Bacillus subtilis [34],0.8
same,fold change (FC),Bacillus subtilis [35],0.9
same,fold change (FC),Bacillus subtilis [36],1
same,fold change (FC),Bacillus subtilis [37],1
same,fold change (FC),Bacillus subtilis [38],1170
same,Activity,Bacillus subtilis [39],Active
